The nature of data set [1]: Percentage of tracer or metabolite (acid metabolites) in baboon plasma at 5 min after injection of the compound. Format: ADME, cell-free. To be noted: cercopithecidae. The essentials: (§1)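 Arterial baboon plasma taken 1, 5, 10 and 30 min after injection of 11C tracer. 0.2 mL plasma in 1 mL acetonitrile, sonicated, centrifuged. Supernatant run on silica HPLC with acetonitrile/0.004 M (NH4)2HPO4 70/30 plus unlabelled carrier. Unchanged tracer, EME and void-volume acidic 11C measured as fractions of total. [11C]CO2 measured separately by volatilization assay. Mean of two experiments.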

Data set [2] can be described thus: Percentage of tracer or metabolite (unchanged) in baboon plasma at 30 min after injection of the compound. Format: ADME, cell-free. To be noted: cercopithecidae, 0.5 h. The essentials:
as §1

A short description of data set [3]: Clearance from plasma(with matabolite-corrected plasma radioactivity-time integral) at 30 min after administration. Format: ADME, cell-free. To be noted: cercopithecidae, 0.5 h. In a few lines:
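Anaesthetised baboons given 4.7–8.4 mCi 11C tracer. Automated arterial sampling for the first 2 min, then manual sampling. Plasma total radioactivity corrected for metabolites using two-component exponential fits to the metabolite fractions. Time-radioactivity integral to 30 min by cubic spline integration.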

A short description of data set [4]: Percentage of tracer or metabolite (unchanged) in baboon plasma at 10 min after injection of the compound. Format: ADME, cell-free. To be noted: cercopithecidae. The essentials:
as §1

Data set [5] can be described thus: Percentage of tracer or metabolite(EME) in baboon plasma at 5 min after injection of the compound. Format: ADME, cell-free. To be noted: cercopithecidae. In a few lines:
as §1

The subject of data set [6] is Monkey. In words: Peak striatal uptake in baboon expressed as percentage of injected dose per mL of tissue. Format: functional, Cercopithecidae, Striatum. In a few lines: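 Adult female baboons (n = 7, 14.2–18.5 kg), ketamine 10 mg/kg i.m. induction, then oxygen/nitrous oxide/isoflurane anaesthesia. 4.7–8.4 mCi of N-11C-methyl tracer injected intravenously per PET scan. Regional time-activity curves; peak striatal radioactivity expressed as percent of injected dose per mL of tissue.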

Data set [7] in a line: Percentage of tracer or metabolite (acid metabolites) in baboon plasma at 10 min after injection of the compound. To be noted: cercopithecidae. Format: ADME, cell-free. The essentials: as §1
Data set [8] is described as follows: Percentage of tracer or metabolite (acid metabolites) in baboon plasma at 1 min after injection of the compound. Format: ADME, cell-free. To be noted: cercopithecidae. The essentials: as §1
Data set [9] can be described thus: Percentage of tracer or metabolite (unchanged) in baboon plasma at 5 min after injection of the compound. Format: ADME, cell-free. To be noted: cercopithecidae. In a few lines:
as §1

The nature of data set [10]: Percentage of tracer or metabolite (CO2) in baboon plasma at 10 min after injection of the compound. Format: ADME, cell-free. To be noted: cercopithecidae. The essentials: as §1
Data set [11] can be described thus: Percentage of tracer or metabolite (unchanged) in baboon plasma at 1 min after injection of the compound. Format: ADME, cell-free. To be noted: cercopithecidae. The essentials: as §1
A short description of data set [12]: Percentage of tracer or metabolite(EME) in baboon plasma at 1 min after injection of the compound. Format: ADME, cell-free. To be noted: cercopithecidae. In a few lines: as §1
Data set [13] in a line: Percentage of tracer or metabolite (CO2) in baboon plasma at 1 min after injection of the compound. Format: ADME. To be noted: cercopithecidae. The essentials: as §1
Data set [14] is described as follows: Percentage of tracer or metabolite (CO2) in baboon plasma at 5 min after injection of the compound. Format: ADME, cell-free. To be noted: cercopithecidae. The essentials:
as §1

A short description of data set [15]: Percentage of tracer or metabolite (acid metabolites) in baboon plasma at 30 min after injection of the compound. To be noted: cercopithecidae, 0.5 h. Format: ADME, cell-free. The essentials:
as §1

Data set [16] can be described thus: (§2) Baboon plasma free fraction. Format: ADME, cell-free. To be noted: cercopithecidae, read-out: Free fraction. The essentials:
(§3)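 Free fraction by ultrafiltration: 11C-labelled compound added to 0.18 mL baboon plasma plus 0.02 mL 100 mM sodium phosphate pH 7.4 with 1 μg physostigmine (esterase block). Incubated 15 min at room temperature, vortexed every 5 min, centrifugal filter spun 5 min. Value = 11C concentration in ultrafiltrate / concentration in incubation mixture.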

A short description of data set [17]: Percentage unmetabolized in baboon plasma at 30 min after administration. Format: functional, Cercopithecidae. The essentials: as §1
Data set [18] can be described thus: Percentage of tracer or metabolite (CO2) in baboon plasma at 30 min after injection of the compound. Format: ADME, cell-free. To be noted: cercopithecidae, 0.5 h. In a few lines: as §1
A short description of data set [19]: Percentage of tracer or metabolite(EME) in baboon plasma at 30 min after injection of the compound. Format: ADME, cell-free. To be noted: cercopithecidae, 0.5 h. The essentials:
as §1

Data set [20] in a line: Percentage of tracer or metabolite(EME) in baboon plasma at 10 min after injection of the compound. Format: ADME, cell-free. To be noted: cercopithecidae. In a few lines: as §1
In data set [21] the test system is Monkey. The description is as §2. To be noted: Cercopithecidae. Format: functional, organism-based. In a few lines:
as §3

Data set [22] addresses Sodium-dependent dopamine transporter (Rattus norvegicus, UniProt P23977). Kind of data set: Concentration inhibiting [3H]cocaine binding site to rat striatal membranes. The essentials:
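Rat striatal membranes prepared in ice-cold 320 mM sucrose with 10 mM NaH2PO4, pH 7.45 (1000g 3 min, then 30000g 30 min pellet). About 0.25 mg protein incubated at room temperature for 20 min with 2 nM [3H]cocaine, inhibitors 6 nM to 20 μM. Filtration through polyethylenimine-soaked glass-fibre filters, ice-cold wash, liquid scintillation counting.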

The record followed here is ChEMBL document CHEMBL1126073, “Synthesis of carbon-11 labeled iodinated cocaine derivatives and their distribution in baboon brain measured using positron emission tomography” (J Med Chem, 1992).

Sodium-dependent dopamine transporter, sequence (P23977 whole entry): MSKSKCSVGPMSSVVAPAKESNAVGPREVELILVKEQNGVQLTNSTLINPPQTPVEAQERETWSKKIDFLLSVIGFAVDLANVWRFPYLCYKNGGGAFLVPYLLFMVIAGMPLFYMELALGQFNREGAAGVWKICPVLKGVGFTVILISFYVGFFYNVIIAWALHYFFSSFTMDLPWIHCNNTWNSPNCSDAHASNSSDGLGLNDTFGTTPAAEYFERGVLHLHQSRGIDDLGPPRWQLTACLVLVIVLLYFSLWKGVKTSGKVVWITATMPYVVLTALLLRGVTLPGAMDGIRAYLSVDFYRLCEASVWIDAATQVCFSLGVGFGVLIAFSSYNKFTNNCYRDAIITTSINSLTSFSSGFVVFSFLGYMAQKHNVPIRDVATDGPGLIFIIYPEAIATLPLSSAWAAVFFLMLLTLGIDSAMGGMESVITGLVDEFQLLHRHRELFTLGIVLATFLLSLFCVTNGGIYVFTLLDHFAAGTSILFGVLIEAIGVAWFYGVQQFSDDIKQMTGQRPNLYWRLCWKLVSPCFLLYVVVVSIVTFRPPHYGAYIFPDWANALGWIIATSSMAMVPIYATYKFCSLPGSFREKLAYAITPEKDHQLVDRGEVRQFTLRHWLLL

As for `COC(=O)[C@H]1[C@@H](OC(=O)c2ccccc2)C[C@@H]2CC[C@H]1N2C` [COCAINE], the Tracer was 22% in data set [1]; 17% in data set [2]; 31% in data set [4]; 13% in [5]; 38% in data set [7]; 0.4% in data set [8]. In addition, the Tracer in data set [9] is reported as 44%; in data set [10], 37%; in [11], 70%; in data set [12] it was 12%; in data set [13] it was 6%; in data set [14], 30%. The Tracer in [15] is 60%; in data set [18], 44%; in [19] it was 12%; in data set [20], 11%. Besides, the Plasma integral in [3] turned out to be 2.1 uCi min ml-1. This compound displayed a Peak striatal uptake with Monkey [6] of 0.06. For the same compound, in [16], the fraction unbound was 0.1. Moreover, the Unmetabolized in data set [17] turned out to be 17%.
As for `COC(=O)C1C2CCC(C[C@@H]1OC(=O)c1cccc(I)c1)N2C` (stereo partly specified), the Tracer in data set [1] is 18%; in [2] it was 36%; in data set [4] it was 60%; in [5], 3%; in data set [7] it was 35%; in data set [8], 0.4%. Moreover, the Tracer was determined as 77% in data set [9]; 33% in data set [10]; 95% in [11]; 0.7% in data set [12]; 3% in data set [13]; 17% in data set [14]. Also, the Tracer in data set [15] is 51%; in data set [18] it was 43%; in data set [19], 4%; in [20] it was 1%. Also, the Plasma integral in [3] was determined as 2.8 uCi min ml-1. In the data set with Monkey [6], this compound returned a Peak striatal uptake of 0.03. Further, the fraction unbound in data set [16] came out at 0.016. The compound further had an Unmetabolized in data set [17] of 36%.
With `COC(=O)C1C2CCC(C[C@@H]1OC(=O)c1ccc(I)cc1)N2C` (stereo partly specified), the Tracer in data set [1] is 17%; in data set [2] it was 22%; in data set [4], 48%; in data set [5] it was 2.5%; in [7] it was 45%; in data set [8] it was 0.5%. For the same compound, the Tracer in data set [9] is reported as 60%; in data set [10], 21%; in data set [11], 90%; in [12], 1.5%; in [13], 1%; in data set [14], 7%. Also, the Tracer in [15] is 71%; in data set [18] it was 32%; in [19], 2.6%; in data set [20], 2%. Moreover, the Plasma integral in data set [3] is recorded as 1.8 uCi min ml-1. In the data set with Monkey [6], this compound yielded a Peak striatal uptake of 0.04. Further, the fraction unbound in [16] came out at 0.06. This compound also came in with an Unmetabolized in [17] of 22%.
In the case of `COC(=O)C1C2CCC(C[C@@H]1OC(=O)c1ccccc1I)N2C` (stereo partly specified), the Tracer came out at 15% in data set [1]; 33% in data set [2]; 48% in data set [4]; 0.2% in data set [5]; 52% in data set [7]; 0.02% in data set [8]. The Tracer in data set [9] is listed as 79%; in data set [10], 21%; in data set [11], 97%; in data set [12] it was 0.3%; in data set [13], -7%; in data set [14], 15%. The Tracer stood at 69% in [15], 29% in data set [18], 0.2% in data set [19] and 0.2% in [20]. In addition, the Plasma integral in [3] turned out to be 6.1 uCi min ml-1. In the data set with Monkey [6], this compound returned a Peak striatal uptake of 0.01. The same compound showed a Fu with Monkey [21] of 0.003%. For the same compound, the IC50 in [22] amounted to 350 nM. In data set [17], this compound displayed an Unmetabolized of 33%.
